Experimental data gathered from unrelated publications.
Target: Tyrosine-protein kinase receptor UFO (AXL, Homo sapiens, UniProt P30530)
Sequence (P30530 1-894, as in one of the studies): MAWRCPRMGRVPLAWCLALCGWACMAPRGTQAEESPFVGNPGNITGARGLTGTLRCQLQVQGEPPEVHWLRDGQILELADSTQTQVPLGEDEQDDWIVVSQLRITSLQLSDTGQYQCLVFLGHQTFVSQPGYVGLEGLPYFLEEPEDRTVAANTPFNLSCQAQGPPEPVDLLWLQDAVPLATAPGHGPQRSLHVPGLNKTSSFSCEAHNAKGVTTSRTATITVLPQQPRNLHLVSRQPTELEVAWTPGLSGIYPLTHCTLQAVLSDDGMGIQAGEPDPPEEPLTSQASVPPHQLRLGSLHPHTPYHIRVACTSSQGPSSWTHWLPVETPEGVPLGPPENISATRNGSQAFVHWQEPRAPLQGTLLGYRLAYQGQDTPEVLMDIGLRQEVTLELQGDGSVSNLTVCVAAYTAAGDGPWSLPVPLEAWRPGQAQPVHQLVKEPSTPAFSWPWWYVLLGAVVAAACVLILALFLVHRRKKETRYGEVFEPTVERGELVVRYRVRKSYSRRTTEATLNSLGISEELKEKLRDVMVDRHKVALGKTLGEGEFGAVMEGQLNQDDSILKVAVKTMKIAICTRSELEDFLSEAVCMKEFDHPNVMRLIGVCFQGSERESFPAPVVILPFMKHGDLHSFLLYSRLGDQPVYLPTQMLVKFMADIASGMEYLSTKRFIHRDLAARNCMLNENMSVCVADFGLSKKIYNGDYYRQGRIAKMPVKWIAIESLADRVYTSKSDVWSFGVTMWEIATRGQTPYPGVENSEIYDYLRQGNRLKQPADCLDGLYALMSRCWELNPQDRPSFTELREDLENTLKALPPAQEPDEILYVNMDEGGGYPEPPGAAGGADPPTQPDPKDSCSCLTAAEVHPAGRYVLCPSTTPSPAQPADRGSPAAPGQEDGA

With `COc1cc2ncnc(Nc3ccc(Oc4ccccc4)c(C)c3C)c2cc1OC` the inhibition was -3% (enzyme activity; inhibitor; 1 µM).
For `Cc1[nH]c(/C=C2\C(=O)Nc3ccc(F)cc32)c(C)c1C(=O)N[C@H]1CCN(C(=O)N(C)C)C1`, the remaining activity was 43% (enzyme activity; inhibitor; 1 µM).
`CNC(=O)c1cc(Oc2ccc(NC(=O)Nc3ccc(Cl)c(C(F)(F)F)c3)cc2)ccn1` has an inhibition of 68% (enzyme activity; inhibitor; 10 µM).
`N#CCCc1ccc2c(c1)-c1[nH]c3ccc([N+](=O)[O-])cc3c1CC(=O)N2` gave a remaining signal of 95.5% (cell-free assay; 0.5 µM).
`CCN(CC)CCNC(=O)c1c(C)[nH]c(/C=C2\C(=O)Nc3ccc(F)cc32)c1C` gave an inhibition of 75% (enzyme activity; inhibitor; 0.3 µM).
The remaining signal of `COc1cc(Nc2c(C#N)cnc3cc(OCCCN4CCN(C)CC4)c(OC)cc23)c(Cl)cc1Cl` is reported as 37.6% (cell-free assay; 0.5 µM).
For `CCN(CC)CCNC(=O)c1c(C)[nH]c(/C=C2\C(=O)Nc3ccc(F)cc32)c1C`, the remaining activity was 7% (enzyme activity; inhibitor; 1 µM).
`O=C(O)c1ccc2c3c1cccc3c(=O)n1c3ccccc3nc21` has a remaining activity of 94.3% (enzyme activity; inhibitor; 0.5 µM).
With `CNC(=O)c1cc2c(Oc3ccc(NC(=O)C4(C(=O)Nc5ccc(F)cc5)CC4)cc3)ccnc2cc1OC` the inhibition was 87% (enzyme activity; inhibitor; radiometric; 1 µM).
With `CCN(CC)c1ccc(C2=NNC(=O)CC2C)cc1[N+](=O)[O-]` (centres unmarked) the remaining activity was 94% (enzyme activity; inhibitor; 10 µM).
For `COc1cc(Cl)c(C(=O)N[C@@H](CN[C@H]2CC[C@@H](N)CC2)Cc2ccc(C#N)cc2)cc1-c1ccc(CN[C@H](C)c2ccc(C)cc2)o1`, the remaining activity was 56% (enzyme activity; inhibitor; 1 µM).
`Cc1cnc(NC2CCOCC2)nc1-n1cnc(C(=O)NC(CN)c2cc(F)cc(Cl)c2)c1` (centres unmarked) has a remaining activity of 103% (enzyme activity; inhibitor; radiometric; 1 µM).
`Cc1sc(C(=O)NC2COC2)cc1-n1cc(NC(=O)Nc2c(F)cccc2Cl)cn1` gave a remaining activity of 86.6% (enzyme activity; inhibitor; 10 µM).
With `Cc1nc(Cc2cccc(C(F)(F)F)c2)sc1-c1ccc(C(N)=O)nc1` the remaining binding was 100% (binding; competition with immobilised ligand; 1 µM).
The inhibition of `CCN1CCN(Cc2ccc(NC(=O)c3ccc(C)c(Oc4ccnc5[nH]ccc45)c3)cc2C(F)(F)F)CC1` is reported as -35.7% (target engagement in cells; inhibitor; chemoproteomics; A-375; 5 µM).
`O=C(Nc1ccc(Oc2ccc(F)cc2)cc1)N1CCc2ncccc2[C@H]1c1ccc(F)cc1` gave a remaining binding of 77% (cell-free assay; competition with immobilised ligand; 1 µM).
`CS(=O)(=O)CCNCc1ccc(-c2ccc3ncnc(Nc4ccc(OCc5cccc(F)c5)c(Cl)c4)c3c2)o1` has a remaining signal of 96.2% (cell-free assay; 0.5 µM).
The remaining binding of `Cc1c(C(=O)O)cc(-c2ccc(C3CCNCC3)cc2)c2ccc(-c3ccc(C(F)(F)F)cc3)cc12` is reported as 100% (binding; competition with immobilised ligand; 1 µM).
`CCCS(=O)(=O)Nc1ccc(F)c(C(=O)c2c[nH]c3ncc(-c4ccc(Cl)cc4)cc23)c1F` has an inhibition of under 10% (enzyme activity; inhibitor; 1 µM).
The remaining signal of `COc1cc2c(Nc3ccc(Br)cc3F)ncnc2cc1OCC1CCN(C)CC1` is reported as 55% (cell-free assay; 0.5 µM).
With `CC/C(=N\NC(=O)NCc1cccc(O)c1)c1ccc(O)c(C)c1O` the inhibition was 1.3% (enzyme activity; inhibitor; 0.1 µM).
`CC(C)(C)c1nc2c(s1)c1nc(N)ncc1c1ccc(NS(=O)(=O)c3c(F)cccc3F)c(F)c12` gave a remaining activity of 100% (enzyme activity; inhibitor; radiometric; 1 µM).
`CNCc1ccccc1-c1csc([C@H](C)Nc2nc(C)nc3cc(OC)c(OC)cc23)c1` gave a remaining binding of 100% (cell-free assay; competition with immobilised ligand; 1 µM).
The remaining signal of `Nc1ncnc2occ(-c3ccc(NC(=O)Nc4cc(C(F)(F)F)ccc4F)cc3)c12` is reported as 21% (cell-free assay; 20 µM).
`CC1=C(C#N)[C@@H](c2ccc3[nH]nc(C)c3c2)C(C#N)=C(c2ccc(Cl)cc2)N1` gave a remaining binding of 100% (cell-free assay; competition with immobilised ligand; 1 µM).
The inhibition of `CNCc1ccc(-c2cc(-c3nc(-c4ccc(S(=O)(=O)C(C)C)cc4)cnc3N)on2)cc1` is reported as 75% (enzyme activity; inhibitor; 2 µM).
`Cc1cc(NC(=O)c2cccc(S(F)(F)(F)(F)F)c2)cc(-n2ccn3nc(-c4cccnc4)cc23)c1` has a remaining binding of 100% (cell-free assay; competition with immobilised ligand; 1 µM).
The remaining signal of `O=C1NC(=O)c2cc(Nc3ccc(F)cc3)c(Nc3ccc(F)cc3)cc21` is reported as 104% (cell-free assay; 0.5 µM).
`Cc1cc(C)c(-n2ccn3nc(-c4cccnc4)cc23)cc1NC(=O)c1cc(C#N)cc(S(F)(F)(F)(F)F)c1` has a remaining binding of 80.5% (cell-free assay; competition with immobilised ligand; 0.1 µM).
`O=C(Nc1cnn(-c2csc(C(=O)NC3COC3)c2)c1)Nc1ccccc1Cl` has a remaining activity of 96.7% (enzyme activity; inhibitor; 5 µM).
For `Clc1ccc(Nc2nnc(Cc3ccncc3)c3ccccc23)cc1`, the remaining signal was 98.3% (cell-free assay; 0.5 µM).
`CCC(=O)N[C@@H]1CC[C@H](C(=O)N(C)c2ccc(-c3nc4ccccc4o3)cc2)C1` gave a remaining binding of 100% (cell-free assay; competition with immobilised ligand; 1 µM).
